{
  "source": "ChEMBL document CHEMBL3259569",
  "about": "(J Med Chem, 2014)",
  "key": {"HT-29": {"tested_on": "HT-29", "test": "Cytotoxicity against human HT-29 cells by MTT assay", "format": "functional, cell-based"}, "HCT-116 [1]": {"tested_on": "HCT-116", "test": "Induction of apoptosis in p53 knock down human HCT116 cells assessed as caspase-3 activation at 1 uM after 24 hrs by immunoblotting analysis", "format": "functional, cell-based"}, "HCT-116 [2]": {"tested_on": "HCT-116", "test": "Induction of apoptosis in human HCT116 cells assessed as accumulation at sub-G1 phase at 1 uM by propidium iodide staining-based flow cytometric analysis", "format": "functional, cell-based", "settings": "TDE = time-dependent effect", "summary_of_the_method": "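HCT116 cells exposed to 1 μM compound for varying time intervals; sub-G1 population quantified by flow cytometry.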"}, "HCT-116 [3]": {"tested_on": "HCT-116", "test": "Induction of apoptosis in human HCT116 cells assessed as caspase-3 activation after 24 hrs by Western blotting analysis", "format": "functional, cell-based", "summary_of_the_method": "(§1)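 HCT116 cells treated with indicated concentrations for 24 h; lysates probed by Western blot for caspase 3 and PARP cleavage.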"}, "HCT-116 [4]": {"tested_on": "HCT-116", "test": "Induction of apoptosis in human HCT116 cells assessed as PARP cleavage after 24 hrs by Western blotting analysis", "format": "functional, cell-based", "summary_of_the_method": "as §1"}, "HCT-116 [5]": {"tested_on": "HCT-116", "test": "Induction of apoptosis in human HCT116 cells assessed as PARP cleavage at 3 uM after 24 hrs by Western blotting analysis in presence of Z-VAD-FMK", "format": "functional, cell-based", "summary_of_the_method": "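HCT116 cells treated 24 h with 3 μM compound with or without 20 μM z-VAD-fmk pan-caspase inhibitor; caspase 3 and PARP assessed by Western blot.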"}, "Histone deacetylase 2": {"target": "Histone deacetylase 2 (Homo sapiens, UniProt Q92769)", "sequence (Q92769 whole entry)": "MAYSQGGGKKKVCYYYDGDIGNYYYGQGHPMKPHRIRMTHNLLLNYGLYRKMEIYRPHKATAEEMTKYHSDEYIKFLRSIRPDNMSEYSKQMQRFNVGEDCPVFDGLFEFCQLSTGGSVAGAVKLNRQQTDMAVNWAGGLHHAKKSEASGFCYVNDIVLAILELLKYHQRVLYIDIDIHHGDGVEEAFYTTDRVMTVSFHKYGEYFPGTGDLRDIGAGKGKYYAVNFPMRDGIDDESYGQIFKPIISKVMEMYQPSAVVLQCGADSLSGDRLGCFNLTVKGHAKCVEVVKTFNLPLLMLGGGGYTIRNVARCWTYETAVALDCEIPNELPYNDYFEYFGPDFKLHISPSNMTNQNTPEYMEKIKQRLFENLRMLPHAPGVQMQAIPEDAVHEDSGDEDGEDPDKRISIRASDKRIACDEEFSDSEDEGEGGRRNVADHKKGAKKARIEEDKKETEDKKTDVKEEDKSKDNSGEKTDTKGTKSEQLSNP"}, "Histone deacetylase 7": {"target": "T1, Histone deacetylase 7 (Homo sapiens, UniProt Q8WUI4)", "T1 sequence (Q8WUI4 whole entry)": "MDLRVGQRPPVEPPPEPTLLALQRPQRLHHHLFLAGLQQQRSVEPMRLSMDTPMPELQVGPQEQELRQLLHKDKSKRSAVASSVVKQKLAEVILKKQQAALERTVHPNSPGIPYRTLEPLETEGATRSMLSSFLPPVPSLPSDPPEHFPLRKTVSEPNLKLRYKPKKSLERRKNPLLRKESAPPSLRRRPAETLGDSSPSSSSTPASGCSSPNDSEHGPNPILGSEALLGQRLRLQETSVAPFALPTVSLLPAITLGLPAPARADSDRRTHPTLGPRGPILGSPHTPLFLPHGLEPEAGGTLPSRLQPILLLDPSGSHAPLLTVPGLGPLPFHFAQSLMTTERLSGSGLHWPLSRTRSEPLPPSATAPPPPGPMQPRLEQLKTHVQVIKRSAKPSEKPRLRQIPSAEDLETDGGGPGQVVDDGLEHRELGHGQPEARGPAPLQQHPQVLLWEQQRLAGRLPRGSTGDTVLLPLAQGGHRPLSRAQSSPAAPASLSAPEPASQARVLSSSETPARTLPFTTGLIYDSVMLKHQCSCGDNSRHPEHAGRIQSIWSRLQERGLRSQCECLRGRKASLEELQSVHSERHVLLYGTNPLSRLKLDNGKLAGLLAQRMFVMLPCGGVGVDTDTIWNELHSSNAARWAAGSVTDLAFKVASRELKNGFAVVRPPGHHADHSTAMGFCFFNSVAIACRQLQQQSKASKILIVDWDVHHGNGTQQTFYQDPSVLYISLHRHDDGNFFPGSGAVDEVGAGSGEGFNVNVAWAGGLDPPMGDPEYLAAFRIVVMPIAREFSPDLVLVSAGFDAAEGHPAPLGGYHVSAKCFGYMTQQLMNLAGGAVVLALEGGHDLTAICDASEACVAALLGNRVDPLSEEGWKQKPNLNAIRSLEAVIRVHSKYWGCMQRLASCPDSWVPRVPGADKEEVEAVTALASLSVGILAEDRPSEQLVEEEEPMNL", "test": "Inhibition of HDAC7 (unknown origin) by fluorescence assay", "summary_of_the_method": "(§2)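 Run by a contract testing lab. Compounds were dissolved in DMSO and tested in 10-dose IC50 mode, using 3-fold serial dilution starting at 10 μM. IC50 was taken from the dose series.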"}, "[6]": {"target": "T2, Polyamine deacetylase HDAC10 (Homo sapiens, UniProt Q969S8)", "T2 sequence (Q969S8 whole entry)": "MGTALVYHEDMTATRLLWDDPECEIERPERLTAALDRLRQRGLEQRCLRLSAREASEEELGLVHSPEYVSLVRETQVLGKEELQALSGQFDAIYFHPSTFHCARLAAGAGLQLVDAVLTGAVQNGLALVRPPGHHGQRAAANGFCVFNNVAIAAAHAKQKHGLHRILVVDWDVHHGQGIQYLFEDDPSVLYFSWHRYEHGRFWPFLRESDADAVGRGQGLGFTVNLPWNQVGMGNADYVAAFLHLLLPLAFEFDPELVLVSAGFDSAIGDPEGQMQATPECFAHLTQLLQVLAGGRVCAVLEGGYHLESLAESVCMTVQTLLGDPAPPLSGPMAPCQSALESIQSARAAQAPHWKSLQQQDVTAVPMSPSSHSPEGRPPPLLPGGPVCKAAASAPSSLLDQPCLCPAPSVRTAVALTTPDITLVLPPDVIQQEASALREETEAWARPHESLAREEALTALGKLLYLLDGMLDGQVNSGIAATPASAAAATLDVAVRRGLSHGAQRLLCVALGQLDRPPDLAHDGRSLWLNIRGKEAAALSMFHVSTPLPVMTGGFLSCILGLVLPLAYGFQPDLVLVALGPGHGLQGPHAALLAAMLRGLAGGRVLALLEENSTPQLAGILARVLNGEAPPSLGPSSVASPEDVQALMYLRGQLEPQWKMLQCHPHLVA", "test": "Inhibition of HDAC10 (unknown origin) by fluorescence assay", "summary_of_the_method": "as §2"}, "HCT-116 [7]": {"tested_on": "HCT-116", "test": "Anticancer activity against human HCT116 cells assessed as disruption of 3-dimensional spheroid structure after 72 hrs by phase-contrast light microscopic analysis", "format": "functional, cell-based", "summary_of_the_method": "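HCT116 cells (4 × 10^3/well) grown 5 days in semisolid GFR-Matrigel/10% FBS-DMEM (1:1) to form 3D spheres, then exposed to compound for 72 h; sphere structure examined by phase-contrast light microscopy.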"}, "[8]": {"test": "AUC (0 to infinity) in ICR mouse at 2 mg/kg, iv by LC-MS/MS analysis", "format": "ADME, organism-based", "parameters": "time infinity, dose 2 mg/kg, route intravenous", "settings": "plasma"}, "[9]": {"test": "Half life in ICR mouse at 2 mg/kg, iv by LC-MS/MS analysis", "format": "ADME, organism-based", "parameters": "dose 2 mg/kg, route intravenous", "settings": "in vivo"}, "[10]": {"test": "Volume of distribution at steady state in ICR mouse at 2 mg/kg, iv by LC-MS/MS analysis", "format": "ADME, organism-based", "parameters": "dose 2 mg/kg, route intravenous", "settings": "in vivo, read-out: Vdss"}, "[11]": {"test": "Half life in ICR mouse at 10 mg/kg, po by LC-MS/MS analysis", "format": "ADME, organism-based", "parameters": "dose 10 mg/kg, route oral", "settings": "in vivo"}, "[12]": {"test": "Tmax in ICR mouse at 10 mg/kg, po by LC-MS/MS analysis", "format": "ADME, organism-based", "parameters": "dose 10 mg/kg, route oral", "settings": "in vivo"}, "[13]": {"test": "Oral bioavailability in ICR mouse at 10 mg/kg by LC-MS/MS analysis", "format": "ADME, organism-based", "settings": "in vivo"}, "PC-3": {"tested_on": "PC-3", "test": "Cytotoxicity against human PC3 cells by MTT assay", "format": "functional, cell-based"}, "[14]": {"test": "Cytotoxicity against human HSC3 cells by MTT assay", "format": "functional, cell-based", "settings": "HSC-3"}, "[15]": {"target": "Histone deacetylase (Homo sapiens) (UniProt Q13547+O15379+Q9UBN7+Q92769+Q9UQL6+Q8WUI4+Q9BY41+Q96DB2+P56524+Q9UKV0+Q969S8)", "settings": "HCT-116, 1 uM"}},
  "note": "The source made the active and inactive calls. The calls are words filed in the database; no cut-off is given here.",
  "data": [
    {"smiles": "O=C(/C=C/c1cccc(S(=O)(=O)n2ccc3cccnc32)c1)NO", "values": [
      {"measurement": "IC50", "setting": "HT-29", "value": 1240, "unit": "nM"},
      {"measurement": "Activity", "setting": "HCT-116 [1]", "value": "inactive"},
      {"measurement": "Activity", "setting": "HCT-116 [2]", "value": "tde"},
      {"measurement": "Activity", "setting": "HCT-116 [3]", "value": "Dose-dependent effect"},
      {"measurement": "Activity", "setting": "HCT-116 [4]", "value": "Dose-dependent effect"},
      {"measurement": "Activity", "setting": "HCT-116 [5]", "value": "inactive"},
      {"measurement": "IC50", "setting": "Histone deacetylase 2", "value": 1160, "unit": "nM"},
      {"measurement": "IC50", "setting": "Histone deacetylase 7", "value": 4110, "unit": "nM"},
      {"measurement": "IC50", "setting": "[6]", "value": 4130, "unit": "nM"},
      {"measurement": "Activity", "setting": "HCT-116 [7]", "value": "Dose-dependent effect"},
      {"measurement": "AUC(0-inf)", "setting": "[8]", "value": 289, "unit": "ng·h/mL"},
      {"measurement": "half-life", "setting": "[9]", "value": 2.5, "unit": "h"},
      {"measurement": "Vd", "setting": "[10]", "value": 9.8, "unit": "L/kg"},
      {"measurement": "half-life", "setting": "[11]", "value": 2.4, "unit": "h"},
      {"measurement": "Tmax", "setting": "[12]", "value": 0.3, "unit": "h"},
      {"measurement": "bioavailability", "setting": "[13]", "value": 33, "unit": "%"},
      {"measurement": "IC50", "setting": "PC-3", "value": 1630, "unit": "nM"},
      {"measurement": "IC50", "setting": "[14]", "value": 660, "unit": "nM"},
      {"measurement": "inhibition", "setting": "[15]", "value": "inactive"}
    ]}
  ]
}
